Assay results: ChEMBL document CHEMBL5346932, “Structure-activity relationships of actively FhuE transported rifabutin derivatives with potent activity against Acinetobacter baumannii” (Eur J Med Chem, 2023)
Values after ≈ are worked out from the molar mass of the structure shown. Active and inactive are the calls of the source. The rule behind the calls is not given here.

How the values were obtained:
Assay type in all cases: functional
[1] = test system: Acinetobacter baumannii; assay: Antibacterial activity against Acinetobacter baumannii HUMC1 cultured in RPMI 1640 medium supplemented with 10% FCS assessed as bacterial growth inhibition incubated for 20 hrs by CLSI based microbroth dilution method
Summary of the method: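 CLSI broth microdilution in RPMI 1640 + 10% FCS in place of CAMHB. Compounds in 2-fold dilution series; inoculum 5×10^5 CFU/mL. Plates held static at 35 °C for 20 h. MIC read visually as the lowest concentration with no visible growth. […] is the reciprocal of this MIC.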

[2] = test system: Staphylococcus aureus; assay: Antibacterial activity against Staphylococcus aureus USA300 UAMS-1625 assessed as bacterial growth inhibition incubated for 20 hrs by CLSI based microbroth dilution method
Summary of the method: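 CLSI broth microdilution in CAMHB against S. aureus USA300 UAMS-1625. Compounds in 2-fold dilution series; inoculum 5×10^5 CFU/mL. Incubated without shaking at 35 °C for 20 h. MIC read visually as the lowest concentration preventing visible growth. Fold changes are relative to the rifabutin MIC.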

[3] = test system: Acinetobacter baumannii; assay: Antibacterial activity against Acinetobacter baumannii HUMC1 harboring FhuE deletion mutant assessed as bacterial growth inhibition incubated for 20 hrs by CLSI based microbroth dilution method
Summary of the method: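 Microbroth dilution per CLSI in RPMI 1640 + 10% FCS (in place of CAMHB). Compounds as 2-fold serial dilutions; inoculum 5×10^5 CFU/mL of previously described HUMC1-derived mutant strains. Incubated static at 35 °C for 20 h. MIC read visually as lowest concentration preventing visible growth.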

[4] = Acinetobacter baumannii, HUMC1, 20 h, read-out: MIC

SMILES	MIC [1, 4] [µg/mL]	further results
C#CCCN1CCC2(CC1)N=C1C(=C3NC(=O)/C(C)=C\C=C\[C@H](C)[C@H](O)[C@@H](C)[C@@H](O)[C@@H](C)[C@H](OC(C)=O)[C@H](C)[C@@H](OC)/C=C/O[C@@]4(C)Oc5c(C)c(O)c(c1c5C4=O)C3=O)N2	0.004 (≈ 0.00475 µM)	
CO[C@H]1/C=C/O[C@@]2(C)Oc3c(C)c(O)c4c(c3C2=O)C2=NC3(CCN(CC5CCCCC5)CC3)NC2=C(NC(=O)/C(C)=C\C=C\[C@H](C)[C@H](O)[C@@H](C)[C@@H](O)[C@@H](C)[C@H](OC(C)=O)[C@@H]1C)C4=O (stereo in doubt; form 1) [listing 1 of 2 here]		Activity [2]: Active
CO[C@H]1/C=C/O[C@@]2(C)Oc3c(C)c(O)c4c(c3C2=O)C2=NC3(CCN(C5CCCCC5C)CC3)NC2=C(NC(=O)/C(C)=C\C=C\[C@H](C)[C@H](O)[C@@H](C)[C@@H](O)[C@@H](C)[C@H](OC(C)=O)[C@@H]1C)C4=O (some centres not stated)	0.125 (≈ 0.141 µM)	
CCCN1CCC2(CC1)N=C1C(=C3NC(=O)/C(C)=C\C=C\[C@H](C)[C@H](O)[C@@H](C)[C@@H](O)[C@@H](C)[C@H](OC(C)=O)[C@H](C)[C@@H](OC)/C=C/O[C@@]4(C)Oc5c(C)c(O)c(c1c5C4=O)C3=O)N2	0.004 (≈ 0.0048 µM)	Activity [2]: Active; MIC [3]: 0.5 µg/mL (≈ 0.6 µM)
COC(=O)[C@@H](C)N1CCC2(CC1)N=C1C(=C3NC(=O)/C(C)=C\C=C\[C@H](C)[C@H](O)[C@@H](C)[C@@H](O)[C@@H](C)[C@H](OC(C)=O)[C@H](C)[C@@H](OC)/C=C/O[C@@]4(C)Oc5c(C)c(O)c(c1c5C4=O)C3=O)N2	0.125 (≈ 0.143 µM)	MIC [3]: 0.5 µg/mL (≈ 0.57 µM)
COC(=O)CCCN1CCC2(CC1)N=C1C(=C3NC(=O)/C(C)=C\C=C\[C@H](C)[C@H](O)[C@@H](C)[C@@H](O)[C@@H](C)[C@H](OC(C)=O)[C@H](C)[C@@H](OC)/C=C/O[C@@]4(C)Oc5c(C)c(O)c(c1c5C4=O)C3=O)N2	0.5 (≈ 0.561 µM)	
CO[C@H]1/C=C/O[C@@]2(C)Oc3c(C)c(O)c4c(c3C2=O)C2=NC3(CCN(C5CCOCC5)CC3)NC2=C(NC(=O)/C(C)=C\C=C\[C@H](C)[C@H](O)[C@@H](C)[C@@H](O)[C@@H](C)[C@H](OC(C)=O)[C@@H]1C)C4=O	0.008 (≈ 0.00914 µM)	
CO[C@H]1/C=C/O[C@@]2(C)Oc3c(C)c(O)c4c(c3C2=O)C2=NC3(CCN(CC(=O)N(C)C)CC3)NC2=C(NC(=O)/C(C)=C\C=C\[C@H](C)[C@H](O)[C@@H](C)[C@@H](O)[C@@H](C)[C@H](OC(C)=O)[C@@H]1C)C4=O	0.5 (≈ 0.571 µM)	
CO[C@H]1/C=C/O[C@@]2(C)Oc3c(C)c(O)c4c(c3C2=O)C2=NC3(CCN(CCc5ccccc5)CC3)NC2=C(NC(=O)/C(C)=C\C=C\[C@H](C)[C@H](O)[C@@H](C)[C@@H](O)[C@@H](C)[C@H](OC(C)=O)[C@@H]1C)C4=O	0.5 (≈ 0.559 µM)	Activity [2]: Active
CO[C@H]1/C=C/O[C@@]2(C)Oc3c(C)c(O)c4c(c3C2=O)C2=NC3(CCN(C5CCCC(C)C5)CC3)NC2=C(NC(=O)/C(C)=C\C=C\[C@H](C)[C@H](O)[C@@H](C)[C@@H](O)[C@@H](C)[C@H](OC(C)=O)[C@@H]1C)C4=O (some centres not stated)	0.03 (≈ 0.0338 µM)	
CO[C@H]1/C=C/O[C@@]2(C)Oc3c(C)c(O)c4c(c3C2=O)C2=NC3(CCN(C5CCCC5)CC3)NC2=C(NC(=O)/C(C)=C\C=C\[C@H](C)[C@H](O)[C@@H](C)[C@@H](O)[C@@H](C)[C@H](OC(C)=O)[C@@H]1C)C4=O (stereo in doubt; form 2)		MIC ([1]; 20 h): 0.004 µg/mL (≈ 0.00466 µM)
CO[C@H]1/C=C/O[C@@]2(C)Oc3c(C)c(O)c4c(c3C2=O)C2=NC3(CCN(CC5CCCCC5)CC3)NC2=C(NC(=O)/C(C)=C\C=C\[C@H](C)[C@H](O)[C@@H](C)[C@@H](O)[C@@H](C)[C@H](OC(C)=O)[C@@H]1C)C4=O (stereo in doubt; form 2)		MIC ([1]; 20 h): 0.03 µg/mL (≈ 0.0338 µM)
CO[C@H]1/C=C/O[C@@]2(C)Oc3c(C)c(O)c4c(c3C2=O)C2=NC3(CCN(CC5CC5)CC3)NC2=C(NC(=O)/C(C)=C\C=C\[C@H](C)[C@H](O)[C@@H](C)[C@@H](O)[C@@H](C)[C@H](OC(C)=O)[C@@H]1C)C4=O	0.001 (≈ 0.00118 µM)	Activity [2]: Active; MIC [3]: 0.5 µg/mL (≈ 0.592 µM)
CO[C@H]1/C=C/O[C@@]2(C)Oc3c(C)c(O)c4c(c3C2=O)C2=NC3(CCN(CC5CCCCC5)CC3)NC2=C(NC(=O)/C(C)=C\C=C\[C@H](C)[C@H](O)[C@@H](C)[C@@H](O)[C@@H](C)[C@H](OC(C)=O)[C@@H]1C)C4=O (stereo in doubt; form 1) [listing 2 of 2 here]	0.06 (≈ 0.0676 µM)	
CO[C@H]1/C=C/O[C@@]2(C)Oc3c(C)c(O)c4c(c3C2=O)C2=NC3(CCN(C5CCN(C)CC5)CC3)NC2=C(NC(=O)/C(C)=C\C=C\[C@H](C)[C@H](O)[C@@H](C)[C@@H](O)[C@@H](C)[C@H](OC(C)=O)[C@@H]1C)C4=O	0.25 (≈ 0.282 µM)	
COC(=O)CN1CCC2(CC1)N=C1C(=C3NC(=O)/C(C)=C\C=C\[C@H](C)[C@H](O)[C@@H](C)[C@@H](O)[C@@H](C)[C@H](OC(C)=O)[C@H](C)[C@@H](OC)/C=C/O[C@@]4(C)Oc5c(C)c(O)c(c1c5C4=O)C3=O)N2		MIC ([1]; Acinetobacter baumannii, HUMC1, read-out: MIC): 0.5 µg/mL (≈ 0.579 µM); MIC [3]: 0.5 µg/mL (≈ 0.579 µM)

SMILES	MIC [1, 4] [µg/mL]	further results
CCOC(=O)N1CCC2(CC1)N=C1C(=C3NC(=O)/C(C)=C\C=C\[C@H](C)[C@H](O)[C@@H](C)[C@@H](O)[C@@H](C)[C@H](OC(C)=O)[C@H](C)[C@@H](OC)/C=C/O[C@@]4(C)Oc5c(C)c(O)c(c1c5C4=O)C3=O)N2	8 (≈ 9.27 µM)	
CO[C@H]1/C=C/O[C@@]2(C)Oc3c(C)c(O)c4c(c3C2=O)C2=NC3(CCN(C5CC5)CC3)NC2=C(NC(=O)/C(C)=C\C=C\[C@H](C)[C@H](O)[C@@H](C)[C@@H](O)[C@@H](C)[C@H](OC(C)=O)[C@@H]1C)C4=O (stereo in doubt; form 2)		MIC ([1]; 20 h): 0.001 µg/mL (≈ 0.0012 µM)
CO[C@H]1/C=C/O[C@@]2(C)Oc3c(C)c(O)c4c(c3C2=O)C2=NC3(CCN(C[C@H]5CCCO5)CC3)NC2=C(NC(=O)/C(C)=C\C=C\[C@H](C)[C@H](O)[C@@H](C)[C@@H](O)[C@@H](C)[C@H](OC(C)=O)[C@@H]1C)C4=O	0.125 (≈ 0.143 µM)	
CO[C@H]1/C=C/O[C@@]2(C)Oc3c(C)c(O)c4c(c3C2=O)C2=NC3(CCN(CC#N)CC3)NC2=C(NC(=O)/C(C)=C\C=C\[C@H](C)[C@H](O)[C@@H](C)[C@@H](O)[C@@H](C)[C@H](OC(C)=O)[C@@H]1C)C4=O	0.25 (≈ 0.301 µM)	
CO[C@H]1/C=C/O[C@@]2(C)Oc3c(C)c(O)c4c(c3C2=O)C2=NC3(CCN(C(C)(C)CC(C)(C)C)CC3)NC2=C(NC(=O)/C(C)=C\C=C\[C@H](C)[C@H](O)[C@@H](C)[C@@H](O)[C@@H](C)[C@H](OC(C)=O)[C@@H]1C)C4=O	0.03 (≈ 0.0332 µM)	
CO[C@H]1/C=C/O[C@@]2(C)Oc3c(C)c(O)c4c(c3C2=O)C2=NC3(CCN(C(C)=O)CC3)NC2=C(NC(=O)/C(C)=C\C=C\[C@H](C)[C@H](O)[C@@H](C)[C@@H](O)[C@@H](C)[C@H](OC(C)=O)[C@@H]1C)C4=O	4 (≈ 4.8 µM)	
CCCCN1CCC2(CC1)N=C1C(=C3NC(=O)/C(C)=C\C=C\[C@H](C)[C@H](O)[C@@H](C)[C@@H](O)[C@@H](C)[C@H](OC(C)=O)[C@H](C)[C@@H](OC)/C=C/O[C@@]4(C)Oc5c(C)c(O)c(c1c5C4=O)C3=O)N2	0.004 (≈ 0.00472 µM)	Activity [2]: Active
CO[C@H]1/C=C/O[C@@]2(C)Oc3c(C)c(O)c4c(c3C2=O)C2=NC3(CCN(Cc5ccccc5)CC3)NC2=C(NC(=O)/C(C)=C\C=C\[C@H](C)[C@H](O)[C@@H](C)[C@@H](O)[C@@H](C)[C@H](OC(C)=O)[C@@H]1C)C4=O	0.125 (≈ 0.142 µM)	Activity [2]: Active
CO[C@H]1/C=C/O[C@@]2(C)Oc3c(C)c(O)c4c(c3C2=O)C2=NC3(CCOCC3)NC2=C(NC(=O)/C(C)=C\C=C\[C@H](C)[C@H](O)[C@@H](C)[C@@H](O)[C@@H](C)[C@H](OC(C)=O)[C@@H]1C)C4=O	2 (≈ 2.53 µM)	
COCCN1CCC2(CC1)N=C1C(=C3NC(=O)/C(C)=C\C=C\[C@H](C)[C@H](O)[C@@H](C)[C@@H](O)[C@@H](C)[C@H](OC(C)=O)[C@H](C)[C@@H](OC)/C=C/O[C@@]4(C)Oc5c(C)c(O)c(c1c5C4=O)C3=O)N2	0.016 (≈ 0.0188 µM)	
CO[C@H]1/C=C/O[C@@]2(C)Oc3c(C)c(O)c4c(c3C2=O)C2=NC3(CC[N+](C)(C)CC3)NC2=C(NC(=O)/C(C)=C\C=C\[C@H](C)[C@H](O)[C@@H](C)[C@@H](O)[C@@H](C)[C@H](OC(C)=O)[C@@H]1C)C4=O.[I-]	8	
CO[C@H]1/C=C/O[C@@]2(C)Oc3c(C)c(O)c4c(c3C2=O)C2=NC3(CCN(CCN5CCOCC5)CC3)NC2=C(NC(=O)/C(C)=C\C=C\[C@H](C)[C@H](O)[C@@H](C)[C@@H](O)[C@@H](C)[C@H](OC(C)=O)[C@@H]1C)C4=O	1 (≈ 1.11 µM)	
CO[C@H]1/C=C/O[C@@]2(C)Oc3c(C)c(O)c4c(c3C2=O)C2=NC3(CCN([C@H]5CCCO5)CC3)NC2=C(NC(=O)/C(C)=C\C=C\[C@H](C)[C@H](O)[C@@H](C)[C@@H](O)[C@@H](C)[C@H](OC(C)=O)[C@@H]1C)C4=O	0.016 (≈ 0.0186 µM)	
CO[C@H]1/C=C/O[C@@]2(C)Oc3c(C)c(O)c4c(c3C2=O)C2=NC3(CCCCC3)NC2=C(NC(=O)/C(C)=C\C=C\[C@H](C)[C@H](O)[C@@H](C)[C@@H](O)[C@@H](C)[C@H](OC(C)=O)[C@@H]1C)C4=O	0.125 (≈ 0.158 µM)	MIC [3]: 0.5 µg/mL (≈ 0.633 µM)
C#CCN1CCC2(CC1)N=C1C(=C3NC(=O)/C(C)=C\C=C\[C@H](C)[C@H](O)[C@@H](C)[C@@H](O)[C@@H](C)[C@H](OC(C)=O)[C@H](C)[C@@H](OC)/C=C/O[C@@]4(C)Oc5c(C)c(O)c(c1c5C4=O)C3=O)N2	0.008 (≈ 0.00965 µM)	
CO[C@H]1/C=C/O[C@@]2(C)Oc3c(C)c(O)c4c(c3C2=O)C(=N)C(N)=C(NC(=O)/C(C)=C\C=C\[C@H](C)[C@H](O)[C@@H](C)[C@@H](O)[C@@H](C)[C@H](OC(C)=O)[C@@H]1C)C4=O	0.5 (≈ 0.704 µM)	
